Tests used:
Mus musculus [1] = assay: Inhibition of DNFB-induced ear edema in mouse chronic dermatitis model at 10 mg/kg, po after 24 hrs relative to control; assay type: functional
Procedure, shortened: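 Mouse chronic dermatitis model: DNFB painted repeatedly; compound dosed orally at 10 mg/kg once daily throughout the experimental period. Ear thickness read 24 h after the sixth DNFB painting; inhibition ratio calculated versus vehicle, significance by Student's t test.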

[2] = Stability in aqueous solution in pH 7 at 10 uM; assay type: physicochemical
Procedure, shortened: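 Compound at 10 µM incubated at 37 °C in 0.1 M phosphate buffer, pH 7.0, sampled at 0, 4 and 8 h; fraction remaining quantified by HPLC and reported as half-life.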

[3] = Inhibition of human elastase
[4] = Inhibition of bovine alpha chymotrypsin; design: species or system Bos taurus
Cathepsin G = biological target: T1, Cathepsin G (Homo sapiens, UniProt P08311); assay: Inhibition of human cathepsin G
T1 sequence (P08311 whole entry): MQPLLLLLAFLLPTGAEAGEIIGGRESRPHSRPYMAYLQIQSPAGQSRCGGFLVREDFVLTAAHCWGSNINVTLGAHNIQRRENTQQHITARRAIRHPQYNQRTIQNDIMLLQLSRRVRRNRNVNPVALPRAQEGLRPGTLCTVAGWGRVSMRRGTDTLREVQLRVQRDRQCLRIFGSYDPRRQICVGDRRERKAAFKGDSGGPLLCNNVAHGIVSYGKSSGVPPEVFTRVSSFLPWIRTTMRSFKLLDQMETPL

[5] = Inhibition of bovine trypsin; design: species or system Bos taurus
Chymase = biological target: T2, Chymase (Homo sapiens, UniProt P23946); assay: Inhibition of human recombinant chymase
T2 sequence (P23946 whole entry): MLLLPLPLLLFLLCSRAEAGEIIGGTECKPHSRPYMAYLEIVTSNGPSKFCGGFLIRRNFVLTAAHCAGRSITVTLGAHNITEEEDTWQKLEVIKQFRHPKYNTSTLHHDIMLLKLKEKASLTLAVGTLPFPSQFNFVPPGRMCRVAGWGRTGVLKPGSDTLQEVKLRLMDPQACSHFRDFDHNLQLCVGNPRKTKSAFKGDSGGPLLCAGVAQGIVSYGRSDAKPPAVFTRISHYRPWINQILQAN

Mus musculus [6] = assay: Inhibition of DNFB-induced ear edema in mouse chronic dermatitis model at 10 mg/kg, ip after 24 hrs relative to control; assay type: functional; details: route intraperitoneal
Procedure, shortened: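 Chronic dermatitis in mice induced by repeated DNFB painting; intraperitoneal dosing at 10 mg/kg once daily over the experimental period. Ear thickness measured 24 h after sixth DNFB application, expressed as inhibition ratio against vehicle group; Student's t test.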

Question: Which inhibition in vivo at 10 mg/kg (Mus musculus [1]) does the source give for `CC[C@@H](NC(=O)N1CC(=O)NC[C@@H](Cc2cc(Cl)ccc2OC)C1=O)c1cccc(C(=O)O)c1` here?
Answer: The inhibition in vivo at 10 mg/kg was 22.9%.

Question: And the half-life at 10 µM [2]?
Answer: The half-life at 10 µM was 7.4 h.

Question: What about the IC50 [3] of the same molecule?
Answer: Its IC50 is over 100 µM.

Question: What about the IC50 [4] of the same molecule?
Answer: Its IC50 is 56 µM.

Question: What about the IC50 (Cathepsin G) of the same molecule?
Answer: Its IC50 is 8 µM.

Question: What about the IC50 [5] of the same molecule?
Answer: The IC50 was over 100 µM.

Question: Which half-life at 10 µM [2] does the source give for `CCC(NC(=O)N1CC(=O)NCC(Cc2cc(Cl)ccc2OC)C1=O)c1ccccc1` (centres undefined) here?
Answer: Its half-life at 10 µM is 6.3 h.

Question: With `COc1ccc(Cl)cc1CC1CNC(=O)CN(C(=O)NC(c2ccccc2)C(C)C)C1=O` (centres undefined) as the molecule, how does the half-life at 10 µM [2] read?
Answer: Its half-life at 10 µM is 8 h.

Question: Which inhibition in vivo at 10 mg/kg (Mus musculus [1]) does the source give for `CC[C@@H](NC(=O)N1CC(=O)NC[C@@H](Cc2cc(Cl)ccc2OC)C1=O)c1ccc(C(=O)O)c(N)c1` here?
Answer: The inhibition in vivo at 10 mg/kg was 29.7%.

Question: And the half-life at 10 µM [2]?
Answer: The half-life at 10 µM was 6.7 h.

Question: What about the IC50 [3] of the same molecule?
Answer: The IC50 was over 100 µM.

Question: And the IC50 [4]?
Answer: Its IC50 is over 100 µM.

Question: What about the IC50 (Cathepsin G) of the same molecule?
Answer: Its IC50 is 16 µM.

Question: And the IC50 [5]?
Answer: The IC50 was over 100 µM.

Question: For `COc1ccc(Cl)cc1CC1CNC(=O)CN(C(=O)NC(C)c2ccccc2)C1=O` (centres undefined), which half-life at 10 µM [2] is on record?
Answer: Its half-life at 10 µM is 6.2 h.

Question: For `CC[C@@H](NC(=O)N1CC(=O)NC[C@H](Cc2cc(Cl)ccc2OC)C1=O)c1ccc(C(=O)O)c(N)c1`, which inhibition in vivo at 10 mg/kg (Mus musculus [1]) is on record?
Answer: The inhibition in vivo at 10 mg/kg was 35.8%.

Question: What about the half-life at 10 µM [2] of the same molecule?
Answer: The half-life at 10 µM was 6.1 h.

Question: What about the IC50 [3] of the same molecule?
Answer: The IC50 was over 100 µM.

Question: And the IC50 [4]?
Answer: The IC50 was 23 µM.

Question: And the IC50 (Cathepsin G)?
Answer: The IC50 was 28 µM.

Question: And the IC50 [5]?
Answer: The IC50 was over 100 µM.

Question: For `CCCC(NC(=O)N1CC(=O)NCC(Cc2cc(Cl)ccc2OC)C1=O)c1ccccc1` (centres undefined), which half-life at 10 µM [2] is on record?
Answer: The half-life at 10 µM was 7.6 h.

Question: With `COc1ccc(Cl)cc1CC1CNC(=O)CN(C(=O)NCc2ccccc2)C1=O` (racemic) as the molecule, how does the half-life at 10 µM [2] read?
Answer: The half-life at 10 µM was 6.8 h.

Question: Which half-life at 10 µM [2] does the source give for `COc1ccc(Cl)cc1CC1CNC(=O)CN(C(=O)NCCc2ccccc2)C1=O` (racemic) here?
Answer: Its half-life at 10 µM is 12.9 h.

Question: With `COc1ccc(Cl)cc1CC1CNC(=O)CN(C(=O)NC(c2ccccc2)c2ccccc2)C1=O` (racemic) as the molecule, how does the IC50 (Chymase) read?
Answer: The IC50 was over 100 µM.

Question: What about the half-life at 10 µM [2] of the same molecule?
Answer: The half-life at 10 µM was 16.5 h.

Question: What does the source list for `COc1ccc(Cl)cc1CC1CNC(=O)CN(C(=O)N(C)Cc2ccccc2)C1=O` (racemic)?
Answer: IC50 (Chymase): > 100 µM; half-life at 10 µM [2]: > 48 h

Question: For `C[C@]12C=CC(=O)C=C1CC[C@@H]1[C@@H]2[C@@H](O)C[C@@]2(C)[C@H]1CC[C@]2(O)C(=O)CO` [PREDNISOLONE], which inhibition in vivo at 10 mg/kg (Mus musculus [6]) is on record?
Answer: The inhibition in vivo at 10 mg/kg was 54.6%.

— ChEMBL document CHEMBL1139941, “Development of 6-benzyl substituted 4-aminocarbonyl-1,4-diazepane-2,5-diones as orally active human chymase inhibitors” (Bioorg Med Chem Lett, 2007)
